From ChEMBL document CHEMBL1138779, “Antitumor agents. 234. Design, synthesis, and biological evaluation of novel 4beta-[(4' '-benzamido)-amino]-4'-o-demethyl-epipodophyllotoxin derivatives” (2004)
≈ marks a conversion by molar mass, not a printed value. Where “and” joins values, the source holds several entries; their conditions need not be identical. Identical values can stand only once. Calls of active or inactive are those of the source. The calls are words filed in the database; no cut-off is given here.

What was measured:
[1] = system: PC-3; assay: Dose required for reduction in human prostate PC-3 cancer cells after 3 days incubation; type: functional; conditions: PC-3, 72 h, read-out: ED50 (the source's name)
In short: (§1)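 Cells grown at 37 °C, humidified 5% CO2, in RPMI-1640 with 25 mM HEPES, […], 10% (v/v) FBS and 100 µg/mL kanamycin. Drug exposure for 3 days. ED50 (concentration giving 50% reduction in cell number) interpolated from dose–response data. Triplicate tests, variation no more than 5%; independent ED50 determinations varied no more than 30%.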

[2] = system: A549; assay: Dose required for reduction in human lung A549 cancer cells after 3 days incubation; type: functional; conditions: A549, 72 h, read-out: ED50 (the source's name); in short: as §1
[3] = system: KB; assay: Ratio of ED50 for KB-7d cells to that of KB cells; type: functional, Homo sapiens
In short: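 Relative resistance (fold) taken as ED50 against KB-7d divided by ED50 against KB. Both values come from 3-day drug exposure, with ED50 interpolated from dose–response data as the concentration reducing cell number by 50%.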

[4] = system: HCT-8; assay: Dose required for reduction in human ileocecal HCT-8 cancer cells after 3 day incubation; type: functional; conditions: HCT-8, 72 h, read-out: ED50 (the source's name); in short: as §1
[5] = system: KB; assay: Dose required for reduction in camptothecin resistant human nasopharyngeal KB cancer cells after 3 days incubation; type: functional; conditions: 72 h, read-out: ED50 (the source's name); in short: as §1
[6] = system: MCF7; assay: Dose required for reduction in human breast MCF-7 cancer cells after 3 day incubation; type: functional; conditions: MCF7, 72 h, read-out: ED50 (the source's name); in short: as §1
[7] = system: KB; assay: Dose required for reduction in human nasopharyngeal KB-7d cancer cells after 3 days incubation; type: functional; conditions: 72 h, read-out: ED50 (the source's name); in short: as §1
[8] = system: KB; assay: Dose required to cause reduction in human nasopharyngeal KB cancer cells after 3 days incubation; type: functional; conditions: 72 h, read-out: ED50 (the source's name); in short: as §1
[9] = system: 1A9/ptx-10; assay: Dose required for reduction in paclitaxel resistant human ovarian 1A9-PTX10 cancer cells after 3 days incubation; type: functional; conditions: 1A9/ptx-10, 72 h, read-out: ED50 (the source's name); in short: as §1
[10] = system: CAKI-1; assay: Dose required for reduction in human renal CAKI-1 cancer cells after 3 days incubation; type: functional; conditions: CAKI-1, 72 h, read-out: ED50 (the source's name); in short: as §1
[11] = system: 1A9; assay: Dose required to cause reduction in human ovarian 1A9 cancer cells after 3 days incubation; type: functional; conditions: 1A9, 72 h, read-out: ED50 (the source's name); in short: as §1
[12] = system: KB; assay: Dose required for reduction in etoposide resistant human nasopharyngeal KB-7d cancer cells after 3 days incubation; type: functional; conditions: 72 h, read-out: ED50 (the source's name); in short: as §1
[13] = target: T1, DNA topoisomerase II (Homo sapiens) (UniProt P11388+Q02880); assay: Percentage of protein-linked DNA breaks in KB cells by [3H]thymidine incorporation; type: functional, cell-based; design: concentration or dose not given beside the values
In short: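 KB cells labelled overnight with 0.5 µCi/mL [methyl-3H]thymidine ([…]), chased 2 h, then treated in duplicate with compound at 10 µg/mL for 1 h. Protein-associated DNA breaks measured as potassium–SDS precipitable radioactivity. Values expressed relative to VP-16 control set at 100%.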

[14] = system: U-87 MG; assay: Dose required for reduction in human glioblastoma U-87-MG cancer cells after 3 days incubation; type: functional, U-87MG ATCC; conditions: 72 h, read-out: ED50 (the source's name); in short: as §1
[15] = system: KB; assay: Dose required for reduction in vincristine resistant human nasopharyngeal KB-VIN cancer cells after 3 days incubation; type: functional; conditions: 72 h, read-out: ED50 (the source's name); in short: as §1
[16] = target: T1, DNA topoisomerase II (Homo sapiens); assay: Percentage of protein-linked DNA breaks in KB cells by [3H]thymidine incorporation at 5 ug/mL; type: functional, cell-based
In short: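 [3H]thymidine-prelabelled KB cells (0.5 µCi/mL, overnight, 2 h chase) treated in duplicate with compound at 5 µg/mL for 1 h. Protein-linked DNA breaks read as potassium–SDS precipitable radioactivity, given as percent of the VP-16 control set at 100%.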

[17] = system: KB; assay: Dose required to cause reduction in human nasopharyngeal KB-7d cancer cells after 3 days incubation; type: functional; conditions: 72 h, read-out: ED50 (the source's name); in short: as §1
[18] = system: CAKI-1; assay: Dose required for reduction in human renal CAKI-1 cancer cells after 3 days incubation; NA = not applicable; type: functional, cell-based; in short: as §1

Row | Structure (SMILES) | EC50 [1] [µM] | EC50 [2] [µM] | Relative resistance [3] | EC50 [4] [µM] | EC50 [5] [µM] | EC50 [6] [µM] | EC50 [7] [µg/mL] | EC50 [8] | EC50 [9] [µM] | EC50 [10] [µM] | EC50 [11] [µM] | EC50 [12] [µM] | Activity [13] [%] | EC50 [14] [µM] | EC50 [15] [µM] | Activity [16] [%] | EC50 [17] [µg/mL] | ED50 [18]
1 | COC(=O)[C@H](Cc1ccccc1)NC(=O)c1ccc(N[C@@H]2c3cc4c(cc3[C@@H](c3cc(OC)c(O)c(OC)c3)[C@H]3C(=O)OC[C@@H]32)OCO4)cc1 | > 100 | 1.2 | 1.8 | 3.8 | 3.7 | 9.6 | 1 (≈ 1.47 µM) | 0.55 µg/mL and 1.4 µM | 1.7 | > 100 | 0.36 | 1.7 | 226 | 87.1 | 4.2 | – | – | –
2 | COc1cc([C@@H]2c3cc4c(cc3[C@@H](NC(=O)[C@H](Cc3ccc(O)cc3)NC(=O)OCc3ccccc3)[C@H]3COC(=O)[C@H]23)OCO4)cc(OC)c1O | 94.8 | 15.9 | – | 77.7 | 9 | 17.4 | – | 3.9 µM | 5 | > 100 | 0.94 | 11.9 | – | 100 | > 100 | – | – | –
3 | COc1cc([C@@H]2c3cc4c(cc3[C@@H](Nc3ccc(C(=O)NCCc5ccccc5)cc3)[C@H]3COC(=O)[C@H]23)OCO4)cc(OC)c1O | – | – | 14 | – | – | – | 0.5 (≈ 0.803 µM) | 0.03 µg/mL | – | – | – | – | – | – | – | 227 | – | –
4 | COC(=O)[C@H](CCSC)NC(=O)c1ccc(N[C@@H]2c3cc4c(cc3[C@@H](c3cc(OC)c(O)c(OC)c3)[C@H]3C(=O)OC[C@@H]32)OCO4)cc1 | 82.7 | 2 | 3 | 11.4 | 3.3 | 9.3 | 2.4 (≈ 3.61 µM) | 0.8 µg/mL and 1.9 µM | 2.1 | > 100 | 0.12 | 5.6 | 295 | 45.2 | 65.3 | – | – | –
5 | COc1cc([C@@H]2c3cc4c(cc3[C@@H](Nc3ccc(C(=O)N[C@H](C)C(=O)OCc5ccccc5)cc3)[C@H]3COC(=O)[C@H]23)OCO4)cc(OC)c1O | > 100 | 0.47 | 2.5 | 2.2 | 1.9 | 2.7 | 0.25 (≈ 0.367 µM) | 0.1 µg/mL and 1 µM | 1.2 | > 100 | 0.057 | 0.67 | 133 | 39.9 | 3.7 | – | – | –
6 | COc1cc([C@@H]2c3cc4c(cc3[C@@H](O[C@@H]3O[C@@H]5CO[C@@H](C)O[C@H]5[C@H](O)[C@H]3O)[C@H]3COC(=O)[C@H]23)OCO4)cc(OC)c1O [ETOPOSIDE] | > 100 | 10.6 | >20 | 62.9 | 7 | 62.2 | – | 0.5 µg/mL and 300 nM | > 5 | > 100 | 0.15 | 17.2 | 100 | 73.6 | > 100 | 100 | > 10 | –
7 | COC(=O)[C@H](Cc1ccc(O)cc1)NC(=O)c1ccc(N[C@@H]2c3cc4c(cc3[C@@H](c3cc(OC)c(O)c(OC)c3)[C@H]3C(=O)OC[C@@H]32)OCO4)cc1 | – | – | 2.6 | – | – | – | 5 (≈ 7.18 µM) | 1.9 µg/mL | – | – | – | – | 76 | – | – | – | – | –
8 | COC(=O)[C@H](Cc1c[nH]c2ccccc12)NC(=O)c1ccc(N[C@@H]2c3cc4c(cc3[C@@H](c3cc(OC)c(O)c(OC)c3)[C@H]3C(=O)OC[C@@H]32)OCO4)cc1 | – | – | 5 | – | – | – | 2.5 (≈ 3.47 µM) | 0.5 µg/mL | – | – | – | – | 58 | – | – | – | – | –
9 | COC(=O)[C@H](Cc1c[nH]cn1)NC(=O)c1ccc(N[C@@H]2c3cc4c(cc3[C@@H](c3cc(OC)c(O)c(OC)c3)[C@H]3C(=O)OC[C@@H]32)OCO4)cc1 | > 100 | 16.1 | 9.6 | 66 | 17.6 | 29.8 | 2.2 (≈ 3.28 µM) | 0.23 µg/mL and 7.6 µM | 4 | > 100 | 0.69 | 14.7 | 122 | > 100 | 11.1 | – | – | –
10 | COc1cc([C@@H]2c3cc4c(cc3[C@@H](Nc3ccc(C(=O)N[C@@H](Cc5c[nH]c6ccccc56)C(=O)O)cc3)[C@H]3COC(=O)[C@H]23)OCO4)cc(OC)c1O | – | – | 2 | – | – | – | 8 (≈ 11.3 µM) | 4 µg/mL | – | – | – | – | 7 | – | – | – | – | –
11 | COc1cc([C@@H]2c3cc4c(cc3[C@@H](Nc3ccc([N+](=O)[O-])cc3)[C@H]3COC(=O)[C@H]23)OCO4)cc(OC)c1O | – | – | 10 | – | – | – | 2 (≈ 3.84 µM) | 0.2 µg/mL | – | – | – | – | 244 | – | – | 218 | – | –
12 | COc1cc([C@@H]2c3cc4c(cc3[C@@H](Nc3ccc(C(=O)NCCc5ccc(O)cc5)cc3)[C@H]3COC(=O)[C@H]23)OCO4)cc(OC)c1O | – | – | 32 | – | – | – | 0.8 (≈ 1.25 µM) | 0.02 µg/mL | – | – | – | – | 368 | – | – | 275 | – | –
13 | COc1cc([C@@H]2c3cc4c(cc3[C@@H](NC(=O)[C@@H](N)Cc3ccc(O)cc3)[C@H]3COC(=O)[C@H]23)OCO4)cc(OC)c1O | > 100 | 54.3 | – | > 100 | 44.8 | 41.7 | – | 18.8 µM | > 5 | – | 3.3 | 30.2 | – | > 100 | > 100 | – | – | inactive
14 | COC(=O)[C@@H](Cc1c[nH]c2ccccc12)NC(=O)c1ccc(N[C@@H]2c3cc4c(cc3[C@@H](c3cc(OC)c(O)c(OC)c3)[C@H]3C(=O)OC[C@@H]32)OCO4)cc1 | > 100 | 0.63 | 6.2 | 3.4 | 0.28 | 3.6 | 0.4 (≈ 0.556 µM) | 0.06 µg/mL and 440 nM | 0.35 | > 100 | 0.02 | 3.5 | 121 | 94.3 | 54.9 | – | – | –
15 | COc1cc([C@@H]2c3cc4c(cc3[C@@H](Nc3ccc(C(=O)N[C@@H](C)C(=O)OCc5ccccc5)cc3)[C@H]3COC(=O)[C@H]23)OCO4)cc(OC)c1O | 3.8 | 0.7 | 0.5 | 2.4 | 1.7 | 1.6 | 0.25 (≈ 0.367 µM) | 0.5 µg/mL and 900 nM | 0.2 | > 100 | 0.05 | 1.4 | 210 | 8 | 10.4 | – | – | –
16 | COC(=O)[C@H](Cc1ccc(O)c(O)c1)NC(=O)c1ccc(N[C@@H]2c3cc4c(cc3[C@@H](c3cc(OC)c(O)c(OC)c3)[C@H]3C(=O)OC[C@@H]32)OCO4)cc1 | – | – | 5.5 | – | – | – | 5.5 (≈ 7.72 µM) | 1 µg/mL | – | – | – | – | 33 | – | – | – | – | –
17 | COc1cc([C@@H]2c3cc4c(cc3[C@@H](Nc3ccc(C(=O)NCC(=O)OCc5ccccc5)cc3)[C@H]3COC(=O)[C@H]23)OCO4)cc(OC)c1O | > 100 | 0.61 | 0.6 | 3.5 | 1.3 | 2.3 | 0.3 (≈ 0.45 µM) | 0.5 µg/mL and 860 nM | 0.78 | > 100 | 0.12 | 2.6 | 178 | 16.9 | 38.9 | – | – | –
18 | COc1cc([C@@H]2c3cc4c(cc3[C@@H](Nc3ccc(NC(=O)[C@@H](Cc5ccc(O)cc5)NC(=O)OCc5ccccc5)cc3)[C@H]3COC(=O)[C@H]23)OCO4)cc(OC)c1O | > 100 | 0.77 | – | > 100 | – | 1.9 | – | 0.49 µM | 0.92 | – | 0.0086 | – | – | > 100 | > 100 | – | – | inactive
